# Experimental data reported in paper PMC9324959 (Angewandte Chemie (International Ed. in English), 2022).
# System: HeLa cells
# Experiment: Cytotoxicity assay
# Type: cell-based
# Details: under the conditions used
# In short: (§1)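 Where cells were clearly affected but the curve could not be fitted, the value was flagged. "n/a" marks no effect under the conditions tested.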
row,Structure (SMILES),cytotoxicity (in words)
1,CC(=O)Nc1ccc(-c2csc(NC(=O)c3ccccc3)n2)cc1 [Compound 6],not cytotoxic
2,CC(=O)Nc1ccc(-c2csc(Nc3ccc(C(F)(F)F)cc3)n2)cc1 [Compound 19],abrogated activity

# System: not listed separately
# Experiment: Cytotoxicity assay
# Type: cell-based
# Details: human, HeLa cells
# In short: as §1
row,Structure (SMILES),IC50 at 72 h
1,CC(=O)Nc1ccc(-c2csc(Nc3ccccc3)n2)cc1 [Compound 4],48 µM
2,CC(=O)Nc1ccc(-c2csc(Nc3ccccc3F)n2)cc1 [Compound 8],> 80 µM
3,CC(=O)Nc1ccc(-c2csc(Nc3ccc(F)cc3)n2)cc1 [Compound 10],> 80 µM
4,"CCC(=O)Nc1ccc(-c2csc(Nc3cccc(F)c3)n2)cc1 [Compound 11, N-[4-[2-(3-fluoroanilino)thiazol-4-yl]phenyl]propanamide]",38 µM
5,CC(C)C(=O)Nc1ccc(-c2csc(Nc3cccc(F)c3)n2)cc1 [Compound 12],34 µM
6,O=C(Nc1ccc(-c2csc(Nc3cccc(F)c3)n2)cc1)C1CC1 [Compound 13],38 µM
7,CC(=O)Nc1ccc(-c2csc(Nc3ccccc3C)n2)cc1 [Compound 14],59 µM
8,CC(=O)Nc1ccc(-c2csc(Nc3cccc(C)c3)n2)cc1 [Compound 15],37 µM
9,CC(=O)Nc1ccc(-c2csc(Nc3ccccc3C(F)(F)F)n2)cc1 [Compound 17],71 µM
10,CC(=O)Nc1ccc(-c2csc(Nc3cccc(Cl)c3)n2)cc1 [Compound 20],19 µM
11,CC(=O)Nc1ccc(-c2csc(Nc3cccc(O)c3)n2)cc1 [Compound 21],50 µM
12,COc1cccc(Nc2nc(-c3ccc(NC(C)=O)cc3)cs2)c1 [Compound 22],43 µM
